These results are taken from PMC11542020 (Blood Cancer Journal, 2024).

Read-outs that look alike come from different tables or passages of the source.

Data set [1] deals with T-ALL PDX (ALL-8). As to conditions: OBI-3424 2.5 mg/kg, PR-104 200 mg/kg; cited from earlier work.
The test system of data set [2] is T-ALL PDX (ALL-31). As to conditions: OBI-3424 2.5 mg/kg, PR-104 200 mg/kg; cited from earlier work.
In data set [3] the test system is T-ALL PDX (ALL-8). As to the kind of experiment: In vivo relapsed/refractory therapy comparison. Also noted: species or system human.
The next data set deals with B-ALL PDXs. Nature of the data set: Ex vivo cytotoxicity assay. The class given is cell-based, human. In short, it runs like this: (§1)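 Patient-derived xenograft leukemia cells were cultured ex vivo in AIM V medium at a density optimized for each xenograft (1–5 × 10⁶ cells per mL). ALL-11 cells were lentivirally transduced with AKR1C3 or with empty vector. Viability was read by resazurin or CellTiter-Glo. IC₅₀ was interpolated from nonlinear regression curves, with three biological experiments.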

For another data set, the system named is T-ALL PDXs. As to the kind of experiment: Ex vivo cytotoxicity assay. The class given is cell-based, human. In short, it runs like this: as §1
A short description of data set [4]: ACHM-025 pharmacokinetic analysis of murine brain. The class given is in vivo. As to conditions: female, NSG, mouse, intraperitoneal, 25 mg/kg.
Data set [5] in a line: Preliminary tolerability studies in cynomolgus monkeys. The class given is in vivo, cynomolgus monkey.
For data set [6], the system named is ALL-11/EV. As to the kind of experiment: Ex vivo cytotoxicity assay on ALL-11 PDX empty vector. The class given is cell-based. As to conditions: Homo sapiens, 48 h. In short, it runs like this: as §1
Data set [7] concerns T-ALL PDX (ALL-8). As to the kind of experiment: Histopathologic analysis of mouse skull and brain to assess tumor burden. As to conditions: 10 mg/kg IP Days 0, 7, 14. The class given is in vivo, human.
Data set [8] relates to T-ALL PDX (ALL-31). As to the kind of experiment: In vivo efficacy, conventional study, T-ALL PDX ALL-31 in NSG mice. Details: species or system human. As to conditions: 25 mg/kg IP Days 0, 7, 14.
The subject of data set [9] is ALL-11/AKR1C3. Nature of the data set: Ex vivo cytotoxicity assay on ALL-11 PDX overexpressing AKR1C3. The class given is cell-based. As to conditions: Homo sapiens, 48 h. In short, it runs like this: as §1
Data set [10] can be described thus: ACHM-025 tolerability in naïve immunodeficient mice. As to conditions: 25 mg/kg via IP weekly ×3. The class given is in vivo, mouse.
The subject of data set [11] is T-ALL PDX (ALL-8). Nature of the data set: Minimal residual disease. The class given is in vivo, human. As to conditions: not within the quantitative range of the assay.
Data set [12] is described as follows: Plasma protein binding. The class given is in vitro ADME. As to conditions: human.
The test system of data set [13] is T-ALL PDX (ALL-8). As to the kind of experiment: In vivo consolidation therapy comparison, ALL-8 in NSG mice. Details: species or system human. In short, it runs like this: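 ALL-8-engrafted mice received test compound 5 mg/kg IP on Days 0 and 7, alone or with Ara-C and 6-mercaptopurine (each 12.5 mg/kg IP, Days 0–4 and 7–11). Comparators were cyclophosphamide (75 mg/kg IP, Days 0 and 7) and vehicle. Human CD45⁺ in PB was tracked over time. At Day 28, or at event for vehicle, PB, BM and spleen were assessed as % huCD45⁺ of mouse CD45⁺ (3 mice).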

Data set [14] is described as follows: ACHM-025 pharmacokinetic analysis of murine plasma. The class given is in vivo. As to conditions: female, NSG, mouse, ip, 25 mg/kg, across the dose levels 5, 10, 25 mg/kg IP.
For data set [15], the system named is ALL-11/EV. Nature of the data set: In vivo efficacy against ALL-11/EV in mice. Also noted: species or system human. As to conditions: 25 mg/kg IP Days 0, 7, 14. In short, it runs like this:
(§2)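 Mice engrafted with the patient-derived xenograft were dosed IP and their peripheral blood % human CD45⁺ was monitored. An event was defined as huCD45⁺ >25% in PB. Event-free survival of treated and vehicle cohorts was compared as T-C and T/C. Studies used either n = 6 mice per treatment or single-mouse testing (n = 1).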

For data set [16], the system named is ALL-11/AKR1C3. Nature of the data set: In vivo efficacy against ALL-11/AKR1C3 in mice. Details: species or system human. As to conditions: 25 mg/kg IP Days 0, 7, 14. In short, it runs like this: as §2
Data set [17] in a line: Plasma protein binding. The class given is in vitro ADME. As to conditions: mouse.
A further data set deals with 25 T-ALL PDXs. As to the kind of experiment: In vivo single mouse trial. Details: species or system human. As to conditions: 25 mg/kg IP Days 0, 7, 14.
The test system of data set [18] is T-ALL PDX (ALL-8). Nature of the data set: In vivo dose response study, conventional, T-ALL PDX ALL-8 in NSG mice. Details: species or system human.
[19] abbreviates: ACHM-025 10 mg/kg IP Days 0, 7, 14, nelarabine 125 mg/kg IP Days 0–4, 14–18, alone or combined.

On to `CS(=O)(=O)OCCN(CCBr)c1c(C(=O)NCCOP(=O)(O)O)cc([N+](=O)[O-])cc1[N+](=O)[O-]` [PR-104], for which the entries for the “delay of leukemia progression” value in the data set with T-ALL PDX (ALL-8) [1] and in the data set on T-ALL PDX (ALL-31) [2] were 54.3 days and 44.4 days, respectively.

As to `COc1nc(N)nc2c1ncn2[C@@H]1O[C@H](CO)[C@@H](O)[C@@H]1O` [Nelarabine, nelarabine, reference compound], in the data set with T-ALL PDX (ALL-8) [3] (setting [19]), the “EFS (median event free survival)” value is listed as 28.4 days, the T-C came to 19.1 days and the T/C is given as 3.1 days. The “human leukemia levels in the PB, BM or spleen at Day 28” value with T-ALL PDX (ALL-8) [3] (nelarabine 125 mg/kg IP Days 0–4, 14–18) is recorded as “did not significantly decrease”.

Consider `CS(=O)(=O)OCCN(CCBr)c1c(C(=O)NCCO)cc([N+](=O)[O-])cc1[N+](=O)[O-]` [PR-104A, reference compound], for which the IC50 was 26600 nM in the data set on B-ALL PDXs (read-out: Median IC50, median of B-ALL PDXs) and 1800 nM in the data set with T-ALL PDXs (read-out: Median IC50, median of T-ALL PDXs).

For the compound `CN1CCN(S(=O)(=O)c2cc([N+](=O)[O-])ccc2N(CCOS(C)(=O)=O)CCOS(C)(=O)=O)CC1` [ACHM-025, ((2-((4-methylpiperazin-1-yl)sulfonyl)-4-nitrophenyl)azanediyl)bis(ethane-2,1-diyl) dimethanesulfonate], the concentration at 0.25 h in data set [4] turned out to be 140 nM. The single dose-limiting toxicity result in [5] (0.6 mg/kg) is given as “neutropenia”. Also, the “all other hematological, clinical chemistry, urinalysis and histopathology parameters” value in data set [5] (2.0 mg/kg, the highest dose tested) is reported as “within normal range”. Further, the well tolerated doses in data set [5] (preliminary studies) is given as ≤ 0.5 mg/kg. Further, the half-maximal inhibitory concentration (IC50) in the data set on ALL-11/EV [6] is 1260 nM; with ALL-11/AKR1C3 [9], 13.1 nM; in the data set on B-ALL PDXs (Homo sapiens, 48 h, read-out: Median IC50, median of 6 B-ALL PDXs, 48 h), 840 nM; in the data set on T-ALL PDXs (Homo sapiens, 48 h, read-out: Median IC50, median of 6 T-ALL PDXs, 48 h) it was 29 nM. For the same compound, the “leukemic infiltration of the calvarial bone marrow at Day 28 (H&E, TdT)” value in the data set on T-ALL PDX (ALL-8) [7] was “no observable leukemic infiltration”. Moreover, in the data set with T-ALL PDX (ALL-31) [8], the “Median EFS” value is reported as > 332 days. In addition, in the data set with T-ALL PDX (ALL-31) [8], the “human leukemia cells in the murine peripheral blood (PB)” value is given as < 1%. Moreover, the “mice that did not relapse over the >300-day observation period following the last treatment” value with T-ALL PDX (ALL-31) [8] was 3 out of 5. The “time for which human leukemia cells in PB <1% was maintained” value with T-ALL PDX (ALL-31) [8] was found to be 10 consecutive weeks. For the same compound, the Tolerability result in data set [10] was “well tolerated”. In the data set with T-ALL PDX (ALL-8) [11], the “MRD in BM samples at Day 28 (PCR-based assay)” value is on record as “MRD positive”. The results for the fraction unbound at 5 µmol/L in “Plasma protein binding [12]” and in “Plasma protein binding [17]” were 0.646 and 0.569, respectively. Further, the “human leukemia levels in the PB, BM and spleen at Day 28” value in the data set on T-ALL PDX (ALL-8) [13] (ACHM-025 5 mg/kg IP Days 0, 7) was “undetectable levels”. The “human leukemia cells in the murine PB” value with T-ALL PDX (ALL-8) [13] (ACHM-025 5 mg/kg IP Days 0, 7, for six consecutive weeks) is listed as < 1%. For the same compound, the Cmax in data set [14] (Cmax) was 1600 to 9300 nM. The AUC(0-inf) in data set [14] (total plasma exposure (AUC0-inf)) was 0.5 to 3.3 µM·h. For the same compound, the “Treated EFS” value is 49.1 days with ALL-11/EV [15] and 104 days in the data set with ALL-11/AKR1C3 [16]. In the data set on 25 T-ALL PDXs, the “PDXs that did not reach event during the 250 day monitoring period following the final treatment” value was 7/25. The “human leukemia cells in the BM at Day 28 by flow cytometry” value with T-ALL PDX (ALL-8) [3] is given as “no detectable human leukemia cells”. In addition, in the data set with T-ALL PDX (ALL-8) [3] (setting [19]), the “EFS (median event free survival)” value worked out at 207 days. The ORM result is “MCRs” in the data set with T-ALL PDX (ALL-8) [3] (setting [19]); “MCRs” in the data set on T-ALL PDX (ALL-8) [18] (10 mg/kg IP Days 0, 7, 14); “MCRs” in the data set on T-ALL PDX (ALL-8) [18] (15 mg/kg IP Days 0, 7, 14); “MCRs” in the data set with T-ALL PDX (ALL-8) [18] (25 mg/kg IP Days 0, 7, 14). For the same compound, in the data set with T-ALL PDX (ALL-8) [3] (setting [19]), the T-C stood at 198 days. In addition, in the data set with T-ALL PDX (ALL-8) [3] (setting [19]), the T/C was found to be 22.5 days. Besides, the “mice with no detectable human leukemia cells in the PB at 250 days after the last treatment” value with T-ALL PDX (ALL-8) [18] (25 mg/kg IP Days 0, 7, 14) is 5 out of 6. In the data set with T-ALL PDX (ALL-8) [18] (any of the three doses (10, 15 or 25 mg/kg)), the “human leukemia cells in the PB, BM, spleen, kidney or liver at Day 28” value is reported as “no detectable human leukemia cells”.

As usually defined, the IC50 is the midpoint of a concentration-inhibition curve. As usually defined, the fraction unbound is the share of the substance not bound to proteins or other matrix. Read a high fraction unbound as much free substance. For orientation: Cmax means the maximum level reached in the sampled fluid or tissue. By AUC(0-inf) is commonly meant the area under the concentration-time curve extrapolated to infinity. Lower therefore signals less exposure.
